Results on 40 compounds are retold here after ChEMBL document CHEMBL1129249, “Synthesis and activity of a novel series of 3-biarylquinuclidine squalene synthase inhibitors” (J Med Chem, 1996).

For orientation: ED50 means the dose at which the effect has come halfway, by size or by number of responders. A higher ED50 goes with weaker potency. Usually IC50 stands for the concentration that inhibits the measured activity by half. Higher therefore signals weaker potency in that assay.

The first assay deals with Rattus norvegicus. In words: Inhibition of cholesterol biosynthesis from mevolanate after oral dosing to rat. The class given is functional. In outline: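 Rats were dosed orally, and cholesterol synthesis from mevalonate was then measured. ED50 (mg/kg) was derived from dose–response data and reported with 95% confidence limits.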
In turn, `OC1(c2ccc(-c3ccncc3)cc2)CN2CCC1CC2` (stereo unspecified) came in with an ED50 of 2.7 mg/kg.

In a further assay the target is T1, Squalene synthase (Rattus norvegicus, UniProt Q02769).
T1 sequence (Q02769 whole entry): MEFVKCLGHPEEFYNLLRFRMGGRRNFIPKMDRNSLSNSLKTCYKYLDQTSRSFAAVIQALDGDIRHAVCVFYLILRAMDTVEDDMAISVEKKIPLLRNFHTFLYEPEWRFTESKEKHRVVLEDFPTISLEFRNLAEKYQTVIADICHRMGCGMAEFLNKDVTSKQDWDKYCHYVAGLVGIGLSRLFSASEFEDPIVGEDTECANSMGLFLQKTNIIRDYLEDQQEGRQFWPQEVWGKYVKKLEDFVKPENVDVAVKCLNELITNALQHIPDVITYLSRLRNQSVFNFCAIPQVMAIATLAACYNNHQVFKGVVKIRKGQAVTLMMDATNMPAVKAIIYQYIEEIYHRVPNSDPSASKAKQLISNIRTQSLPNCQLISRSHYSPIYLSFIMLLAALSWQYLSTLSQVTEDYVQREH
In words: In vitro inhibition against rat microsomal squalene synthase (SS). In outline: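 Squalene synthase came from rat microsomes. Inhibition was tested in phosphate buffer. IC50 values are from duplicate determinations (n = 2).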
`OC1(c2ccc(-c3ccccc3)cc2)CN2CCC1CC2` (stereo in doubt; 2a(+)) showed a half-maximal inhibitory concentration (IC50) of 7 nM. On the same count and under the same terms, in the case of `c1ccc(-c2ccc(CCC3CN4CCC3CC4)cc2)cc1` (stereo unspecified) it was 5 nM; in that of `C(=C\C1CN2CCC1CC2)/c1ccc(-c2ccccc2)cc1` (stereo unspecified), 4 nM.

In turn, `C(=C/C1CN2CCC1CC2)/c1ccc(-c2ccccc2)cc1` (stereo unspecified) showed a half-maximal inhibitory concentration (IC50) of 580 nM. The same measure, in the same setting: in the case of `[O-][S+](CC1(O)CN2CCC1CC2)c1ccc(-c2ccccc2)cc1` (stereo unspecified) it was over 2500 nM; in that of `c1ccc(-c2ccc(CC3CN4CCC3CC4)cc2)cc1` (stereo unspecified), 27 nM.

As to `O=C(NC1CN2CCC1CC2)c1ccc(-c2ccccc2)cc1` (stereo unspecified), half-maximal inhibition (IC50) required 1200 nM. `C1=C(c2ccc(-c3ccccc3)cc2)C2CCN1CC2` yielded a half-maximal inhibitory concentration (IC50) of 18 nM. Against the preceding compound, the IC50 is about 67-fold lower. Same read-out and setting: the result for `OC1(COc2ccc(-c3ccccc3)cc2)CN2CCC1CC2` (stereo unspecified) reads 13 nM; that for `OC(c1ccc(-c2ccccc2)cc1)C1CN2CCC1CC2` (stereo in doubt; 32), 2500 nM; that for `O=S(=O)(CC1(O)CN2CCC1CC2)c1ccc(-c2ccccc2)cc1` (stereo unspecified), over 2500 nM. Same read-out and setting: in the case of `OC1(c2ccc(-c3nccs3)cc2)CN2CCC1CC2` (stereo unspecified) it was 30 nM.

Regarding `O=S(=O)(c1ccc(-c2ccccc2)cc1)C1CN2CCC1CC2` (stereo unspecified), the IC50 is over 2500 nM. `OC1(c2cnc(-c3ccccc3)s2)CN2CCC1CC2` (stereo unspecified): half-maximal inhibition (IC50) required 60 nM. In other words, the double-digit nanomolar range. Still for that read-out and setting: the result for `c1ccc(-c2ccc(C3CN4CCC3CC4)cc2)cc1` (stereo unspecified) reads 11 nM; that for `O=S(=O)(NC1CN2CCC1CC2)c1ccc(-c2ccccc2)cc1` (stereo unspecified), over 2500 nM. The compound `OC1(c2ccc(-c3cccnc3)cc2)CN2CCC1CC2` (stereo unspecified) came in with an IC50 of 270 nM. Same read-out and setting: in the case of `OC1(c2ccc(-c3cccs3)cc2)CN2CCC1CC2` (stereo unspecified) it was 40 nM; in that of `OC1(c2ccc(-c3ccc(F)cc3)cc2)CN2CCC1CC2` (stereo unspecified), 18 nM; in that of `OC1(c2ccc(-c3ccccn3)cc2)CN2CCC1CC2` (stereo unspecified), 240 nM. The same measure, in the same setting: in the case of `OC1(CSc2ccc(-c3ccccc3)cc2)CN2CCC1CC2` (stereo unspecified) it was 8 nM; in that of `OC1(c2ccc(-c3cnc4ccccc4c3)cc2)CN2CCC1CC2` (stereo unspecified), 200 nM. On the same count and under the same terms, in the case of `OC1(c2ccc(-c3cccs3)s2)CN2CCC1CC2` (stereo unspecified) it was over 2500 nM. `OC1(c2ccc(-c3nc4ccccc4s3)cc2)CN2CCC1CC2` (stereo unspecified) gave an IC50 of 6 nM.

`OC1(c2ccccc2)CN2CCC1CC2` (stereo unspecified) registered a concentration for half-maximal inhibition (IC50) of over 2500 nM. In turn, `Oc1ccc(-c2ccc(C3(O)CN4CCC3CC4)cc2)cc1` (stereo unspecified) yielded an IC50 of 132 nM. This counts as sub-micromolar.

In the case of `OC1(c2ccc(-c3ccccc3)cc2)CN2CCC1CC2` (stereo in doubt; 2), the IC50 worked out at 16 nM. The compound `OC1(c2ccc(-c3ccccc3)cc2)CN2CCC1CC2` (stereo in doubt; 2a(-)) showed a half-inhibitory concentration (IC50) of 121 nM. On the same count and under the same terms, in the case of `OC1(c2ccc(-c3ccncc3)cc2)CN2CCC1CC2` (stereo unspecified) it was 161 nM; in that of `OC1(C#Cc2ccc(-c3ccccc3)cc2)CN2CCC1CC2` (stereo unspecified), 3 nM. Same read-out and setting: the result for `COC1(c2ccc(-c3ccccc3)cc2)CN2CCC1CC2` (stereo unspecified) reads over 2500 nM; that for `OC(c1ccc(-c2ccccc2)cc1)C1CN2CCC1CC2` (stereo in doubt; 33), 2500 nM. Still for that read-out and setting: the result for `OC1(c2ccc(-c3ccc(-c4ccccc4)cc3)cc2)CN2CCC1CC2` (stereo unspecified) reads 370 nM; that for `OC1(c2ccc(-c3ncccn3)cc2)CN2CCC1CC2` (stereo unspecified), 30 nM; that for `OC1(CCc2ccc(-c3ccccc3)cc2)CN2CCC1CC2` (stereo unspecified), 7 nM. `OC1(c2cccc(-c3ccccc3)c2)CN2CCC1CC2` (stereo unspecified): the midpoint of inhibition, the IC50, lay at 60 nM. `CC(C)=CCC/C(C)=C/CC/C(C)=C/COCC1(O)CN2CCC1CC2` (stereo unspecified) yielded a half-maximal inhibitory concentration (IC50) of 60 nM. On the same count and under the same terms, in the case of `CC(C)=CCC/C(C)=C/CC/C(C)=C/COC1CN2CCC1CC2` (stereo unspecified) it was 70 nM. Compound `OC1(c2ccc(C3CCCCC3)cc2)CN2CCC1CC2` (stereo unspecified) returned an IC50 of 190 nM. Compared with the last compound, the IC50 is about 2.7-fold higher. On the same count and under the same terms, in the case of `OC1(c2ccc(C3OCCCO3)cc2)CN2CCC1CC2` (stereo unspecified) it was over 2500 nM.
